ChEMBL document CHEMBL4619819, “Toward the Target: Tilorone, Quinacrine, and Pyronaridine Bind to Ebola Virus Glycoprotein” (ACS Med Chem Lett, 2020)

Legend:
Ebolavirus = experiment: Antiviral activity against Ebolavirus infected in human HeLa cells assessed as reduction in viral replication incubated for 48 hrs by luminescence based assay; assay type: functional, organism-based; settings: Orthoebolavirus
[1] = Binding affinity to Ebola virus glycoprotein assessed as dissociation constant incubated for 20 to 30 mins by microscale thermophoresis; set-up: species or system Ebolavirus
Outline: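 EBOV glycoprotein amine-labelled with RED-NHS dye, 2.5 nM final in 10 mM MES pH 5.0, 150 mM NaCl, 170 mM sodium malonate pH 5.2, plus 0.05% Tween 20 and 10 mM BME. 16-point 2-fold series from 250 μM to 7.629 nM, 2.5% DMSO final. Incubated 20–30 min. MST run at 20% excitation, high power, 23.0 °C, in quadruplicate. Kd from mass-action fit of Fnorm, with aggregated or outlier traces removed.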

SMILES	IC50 (Ebolavirus) [µM]	Kd ([1]; read-out: Kd) [µM]	Kd [1]
COc1ccc2nc3cc(Cl)ccc3c(Nc3cc(CN4CCCC4)c(O)c(CN4CCCC4)c3)c2n1 [PYRONARIDINE]	0.82 to 1.3	7.34	
NC(=O)c1nc(F)cnc1O [FAVIPIRAVIR]			Not Active
CCN(CC)CCCC(C)Nc1c2ccc(Cl)cc2nc2ccc(OC)cc12 (centres undefined) [QUINACRINE]	1.05 to 1.48	7.55	
C[C@H]1[C@H](OC(=O)CCC(=O)O)O[C@@H]2O[C@@]3(C)CC[C@H]4[C@H](C)CC[C@@H]1[C@@]24OO3 [ARTESUNATE]			Not Active
CN(C)CCOc1ccc(/C(=C(/CCCl)c2ccccc2)c2ccccc2)cc1 [TOREMIFENE]		24.8	
CCN(CC)CCOc1ccc2c(c1)C(=O)c1cc(OCCN(CC)CC)ccc1-2 [TILORONE]	1.14 to 1.48	0.731	
